The species named for experiment [1] is Oryctolagus cuniculus. Briefly: Intrinsic activity was measured on the rabbit mesenteric vein. The class given is functional. Summed up:
(§1)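 Rabbit mesenteric vein from rabbits killed by stunning and exsanguination. Concentration-response curves built by consecutive drug additions to the bath fluid.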

Experiment [2] is filed under the species Oryctolagus cuniculus. The experiment can be described thus: Relative affinity compared to substance P was measured in rabbit mesenteric vein. The format is functional. The procedure, abridged:
as §1

The species entered for experiment [3] is Cavia porcellus. The experiment can be described thus: Intrinsic activity was measured on the guinea pig ileum. The format is functional. The procedure, abridged: (§2)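 Guinea pig ileum (animals 200-400 g, both sexes) from animals killed by stunning and exsanguination. Concentration-response curves built by consecutive additions of drug to the bath.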
The species named for experiment [4] is Oryctolagus cuniculus. Briefly: Apparent affinity was measured on the rabbit mesenteric vein. The format is functional. Summed up: as §1
Experiment [5] concerns Rattus norvegicus. Briefly: Relative potency compared substance P - change in blood pressure in anesthetized rat. The format is functional. The procedure, abridged:
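Rats 200-250 g, anesthetized with urethane (1.4 g/kg, sc). Peptides injected into the jugular vein. Blood pressure recorded directly via a cannula in the right carotid artery with a mercury manometer on a kymograph-driven smoked drum.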

Experiment [6] is filed under the species Cavia porcellus. The experiment can be described thus: Apparent affinity was measured on the guinea pig ileum. The class given is functional. The procedure, abridged:
as §2

The species entered for experiment [7] is Cavia porcellus. Briefly: Relative affinity compared to substance P was measured in guinea pig ileum. The format is functional. Summed up:
as §2

The species named for experiment [8] is Canis familiaris. Briefly: Relative affinity compared to substance P was measured in the dog carotid artery. The format is functional, Canis lupus familiaris.
Experiment [9] is filed under the species Canis familiaris. Briefly: Apparent affinity was measured on the dog carotid artery. The format is functional, Canis lupus familiaris.
The species entered for experiment [10] is Canis familiaris. The experiment can be described thus: Intrinsic activity was measured on the dog carotid artery. The format is functional, Canis lupus familiaris.

Experimental findings from ChEMBL document CHEMBL1121933 (1982) are described below.

Regarding `COc1ccc(C[C@H](NC(=O)[C@H](CCC(N)=O)NC(=O)[C@H](CCC(N)=O)NC(=O)[C@@H]2CCCN2C(=O)[C@H](CCCCN)NC(=O)[C@@H]2CCCN2C(=O)[C@@H](N)CCCN=C(N)N)C(=O)N[C@@H](Cc2ccccc2)C(=O)NCC(=O)N[C@@H](CC(C)C)C(=O)N[C@@H](CCSC)C(N)=O)cc1`, the Alphax10E is recorded as 0.8 in experiment [1] and 1 in [3]. Further, the figures for the RA in experiment [2] and in experiment [7] were 20.5 and 31, respectively. The pD2 in experiment [4] is 6.87; in [6], 8.27. The RP in experiment [5] turned out to be 31.

For the compound `CSCC[C@H](NC(=O)[C@H](CC(C)C)NC(=O)CNC(=O)[C@H](Cc1ccccc1)NC(=O)[C@H](Cc1c[nH]c2ccccc12)NC(=O)[C@H](CCC(N)=O)NC(=O)[C@H](CCC(N)=O)NC(=O)[C@@H]1CCCN1C(=O)[C@H](CCCCN)NC(=O)[C@@H]1CCCN1C(=O)[C@@H](N)CCCN=C(N)N)C(N)=O`, the RA is recorded as 10 in experiment [2], 37.1 in experiment [8] and 39.7 in experiment [7]. Moreover, the Alphax10E in [3] and in [10] was 1 throughout. The pD2 is 6.55 in [4], 9.56 in [9] and 8.38 in experiment [6]. In [5], this compound yielded an RP of 51.

Take `CSCC[C@H](NC(=O)[C@H](CC(C)C)NC(=O)CNC(=O)[C@H](CC(C)C)NC(=O)[C@H](Cc1ccccc1)NC(=O)[C@H](CCC(N)=O)NC(=O)[C@H](CCC(N)=O)NC(=O)[C@@H]1CCCN1C(=O)[C@H](CCCCN)NC(=O)[C@@H]1CCCN1C(=O)[C@@H](N)CCCN=C(N)N)C(N)=O`: the values for the Alphax10E in experiment [1], in [3] and in experiment [10] were 0.8, 1 and 1, respectively. Also, the RA amounted to 23.6 in experiment [2], 64 in [8] and 68 in experiment [7]. Besides, the pD2 is recorded as 6.92 in [4], 9.81 in [9] and 8.61 in [6]. This compound came in with an RP in experiment [5] of 70.

For `CSCC[C@H](NC(=O)[C@H](CC(C)C)NC(=O)[C@@H](CC(C)C)NC(=O)[C@H](Cc1ccccc1)NC(=O)[C@H](Cc1ccccc1)NC(=O)[C@H](CCC(N)=O)NC(=O)[C@H](CCC(N)=O)NC(=O)[C@@H]1CCCN1C(=O)[C@H](CCCCN)NC(=O)[C@@H]1CCCN1C(=O)[C@@H](N)CCCN=C(N)N)C(N)=O`, the RA in [2] came to 0.4; in experiment [8], 0.3; in experiment [7], 2.7. In addition, the Alphax10E in experiment [3] and in [10] was 1 each time. Also, the pD2 in experiment [4] is listed as 5.11; in [9], 7.49; in experiment [6] it was 7.21. In experiment [5], the RP turned out to be 0.7.

Regarding H-RPKPQQFGGFM-NH2, the figures for the RA in experiment [2], in [8] and in [7] were <0.1, 0.2 and <0.1, respectively. In addition, the pD2 was found to be 7.33 in experiment [9] and 5.31 in [6]. The RP in [5] turned out to be 0.07. In addition, the Alphax10E in experiment [10] came to 1.

Regarding `CC[C@H](C)[C@H](NC(=O)[C@H](Cc1ccccc1)NC(=O)[C@H](CCC(N)=O)NC(=O)[C@H](CCC(N)=O)NC(=O)[C@@H]1CCCN1C(=O)[C@H](CCCCN)NC(=O)[C@@H]1CCCN1C(=O)[C@@H](N)CCCN=C(N)N)C(=O)NCC(=O)N[C@@H](CC(C)C)C(=O)N[C@@H](CCSC)C(N)=O`, the Alphax10E in [1] and in experiment [3] was 1 in each case. Moreover, the RA in experiment [2] and in experiment [7] was 100 in each case. Moreover, the pD2 in experiment [4] was determined as 7.55; in [6], 8.78. This compound had an RP in experiment [5] of 100.

Turning to `CSCC[C@H](NC(=O)[C@H](CC(C)C)NC(=O)CNC(=O)[C@H](Cc1ccccc1)NC(=O)[C@H](CC(C)C)NC(=O)[C@H](CCC(N)=O)NC(=O)[C@H](CCC(N)=O)NC(=O)[C@@H]1CCCN1C(=O)[C@H](CCCCN)NC(=O)[C@@H]1CCCN1C(=O)[C@@H](N)CCCN=C(N)N)C(N)=O`, the RA in experiment [2] amounted to 1.3; in experiment [8], 0.4; in [7], 2.3. In addition, the Alphax10E in [3] and in experiment [10] was 1 throughout. For the same compound, the pD2 is listed as 5.66 in [4], 7.64 in experiment [9] and 7.15 in [6]. This compound had an RP in [5] of 0.8.

As to `CSCC[C@H](NC(=O)[C@H](CC(C)C)NC(=O)CNC(=O)[C@@H](Cc1c[nH]c2ccccc12)NC(=O)[C@H](Cc1ccccc1)NC(=O)[C@H](CCC(N)=O)NC(=O)[C@H](CCC(N)=O)NC(=O)[C@@H]1CCCN1C(=O)[C@H](CCCCN)NC(=O)[C@@H]1CCCN1C(=O)[C@@H](N)CCCN=C(N)N)C(N)=O`, the RA in experiment [2] came to 0.3; in experiment [8] it was 0.2; in [7], 0.8. Moreover, the Alphax10E in [3] and in experiment [10] was 1 each time. The pD2 was 4.92 in experiment [4], 7.12 in experiment [9] and 6.68 in [6]. Further, in experiment [5], the RP stood at 0.8.

Turning to `CSCC[C@H](NC(=O)[C@H](CC(C)C)NC(=O)CNC(=O)[C@H](Cc1ccccc1)NC(=O)[C@@H](Cc1c[nH]c2ccccc12)NC(=O)[C@H](CCC(N)=O)NC(=O)[C@H](CCC(N)=O)NC(=O)[C@@H]1CCCN1C(=O)[C@H](CCCCN)NC(=O)[C@@H]1CCCN1C(=O)[C@@H](N)CCCN=C(N)N)C(N)=O`, the RA was <0.1 in experiment [2], 0.2 in [8] and 0.2 in [7]. The Alphax10E in [3] and in experiment [10] was 1 in each case. For the same compound, the pD2 in experiment [9] amounted to 7.33; in [6] it was 5.9. The compound further yielded an RP in [5] of 0.2.

`CSCC[C@H](NC(=O)[C@H](Cc1ccccc1)NC(=O)CNC(=O)[C@@H](C)NC(=O)[C@H](Cc1ccccc1)NC(=O)[C@H](CCC(N)=O)NC(=O)[C@H](CCC(N)=O)NC(=O)[C@@H]1CCCN1C(=O)[C@H](CCCCN)NC(=O)[C@@H]1CCCN1C(=O)[C@@H](N)CCCN=C(N)N)C(N)=O`: the results for the RA in experiment [2], in experiment [8] and in experiment [7] were <0.1, 1.4 and <0.01, respectively. The values for the pD2 in experiment [9] and in experiment [6] were 8.15 and 4.73, respectively. In [5], this compound displayed an RP of 0.09. For the same compound, in [10], the Alphax10E is given as 1.

For the compound `COc1ccc(C[C@H](NC(=O)[C@H](Cc2ccccc2)NC(=O)[C@H](CCC(N)=O)NC(=O)[C@H](CCC(N)=O)NC(=O)[C@@H]2CCCN2C(=O)[C@H](CCCCN)NC(=O)[C@@H]2CCCN2C(=O)[C@@H](N)CCCN=C(N)N)C(=O)NCC(=O)N[C@@H](CC(C)C)C(=O)N[C@@H](CCSC)C(N)=O)cc1`, the Alphax10E in experiment [1], in experiment [3] and in experiment [10] was 1 each time. Moreover, the RA in experiment [2] came out at 100; in [8], 95; in [7] it was 100. The results for the pD2 in experiment [4], in [9] and in experiment [6] were 7.55, 9.98 and 8.78, respectively. Also, the RP in experiment [5] is on record as 100.

Regarding `CSCC[C@H](NC(=O)[C@H](CC(C)C)NC(=O)CNC(=O)[C@H](Cc1ccccc1)NC(=O)[C@H](CC1CCCCC1)NC(=O)[C@H](CCC(N)=O)NC(=O)[C@H](CCC(N)=O)NC(=O)[C@@H]1CCCN1C(=O)[C@H](CCCCN)NC(=O)[C@@H]1CCCN1C(=O)[C@@H](N)CCCN=C(N)N)C(N)=O`, the Alphax10E stood at 0.8 in experiment [1], 1 in experiment [3] and 1 in experiment [10]. In addition, the RA in experiment [2] is reported as 13.2; in [8] it was 6.4; in [7] it was 20. For the same compound, the pD2 is recorded as 6.66 in [4], 8.8 in experiment [9] and 8.08 in experiment [6]. The compound further registered an RP in experiment [5] of 21.

With H-RPKPQQLLGLM-NH2, the RA in [2] was <0.01; in experiment [8], <0.1; in [7] it was <0.1. Further, the pD2 in experiment [9] came to 6.38; in experiment [6], 5.29. The RP in [5] was found to be 0.2. In [10], the Alphax10E is 1.

Regarding `CSCC[C@H](NC(=O)[C@H](CC(C)C)NC(=O)[C@@H](Cc1ccccc1)NC(=O)[C@@H](CC(C)C)NC(=O)[C@H](Cc1ccccc1)NC(=O)[C@H](CCC(N)=O)NC(=O)[C@H](CCC(N)=O)NC(=O)[C@@H]1CCCN1C(=O)[C@H](CCCCN)NC(=O)[C@@H]1CCCN1C(=O)[C@@H](N)CCCN=C(N)N)C(N)=O`, the RA in [2] is listed as <0.01; in experiment [8], 0.8; in experiment [7], 1.2. The pD2 in experiment [9] is reported as 7.89; in [6] it was 6.83. This compound also registered an RP in experiment [5] of 1.3. In experiment [10], this compound registered an Alphax10E of 1.

On to `CSCC[C@H](NC(=O)[C@H](CC(C)C)NC(=O)CNC(=O)[C@H](CC1CCCCC1)NC(=O)[C@H](Cc1ccccc1)NC(=O)[C@H](CCC(N)=O)NC(=O)[C@H](CCC(N)=O)NC(=O)[C@@H]1CCCN1C(=O)[C@H](CCCCN)NC(=O)[C@@H]1CCCN1C(=O)[C@@H](N)CCCN=C(N)N)C(N)=O`, for which the Alphax10E in [1] and in [3] was 1 each time. Besides, the RA in experiment [2] and in [7] was 100 each time. In addition, the pD2 in [4] was found to be 7.55; in experiment [6], 8.78. The compound further showed an RP in [5] of 100.
